# The list is not random: actives were taken first. Their share in the collection is about 3.8%.
# KCNQ1 pot = human KCNQ1 channel potentiation or activation; CHO-K1 KCNQ1, thallium flux FluxOR fluorescence; stronger effect = higher value; B-score at 10 µM; hit rate 0.35% among 310,000; AID 2648;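 active = fluorescence ratio B-score, a plate-corrected score, at least three library SD, with initial intensity B-score within 5 SD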
# Target sequence (P51787 whole entry, looked up): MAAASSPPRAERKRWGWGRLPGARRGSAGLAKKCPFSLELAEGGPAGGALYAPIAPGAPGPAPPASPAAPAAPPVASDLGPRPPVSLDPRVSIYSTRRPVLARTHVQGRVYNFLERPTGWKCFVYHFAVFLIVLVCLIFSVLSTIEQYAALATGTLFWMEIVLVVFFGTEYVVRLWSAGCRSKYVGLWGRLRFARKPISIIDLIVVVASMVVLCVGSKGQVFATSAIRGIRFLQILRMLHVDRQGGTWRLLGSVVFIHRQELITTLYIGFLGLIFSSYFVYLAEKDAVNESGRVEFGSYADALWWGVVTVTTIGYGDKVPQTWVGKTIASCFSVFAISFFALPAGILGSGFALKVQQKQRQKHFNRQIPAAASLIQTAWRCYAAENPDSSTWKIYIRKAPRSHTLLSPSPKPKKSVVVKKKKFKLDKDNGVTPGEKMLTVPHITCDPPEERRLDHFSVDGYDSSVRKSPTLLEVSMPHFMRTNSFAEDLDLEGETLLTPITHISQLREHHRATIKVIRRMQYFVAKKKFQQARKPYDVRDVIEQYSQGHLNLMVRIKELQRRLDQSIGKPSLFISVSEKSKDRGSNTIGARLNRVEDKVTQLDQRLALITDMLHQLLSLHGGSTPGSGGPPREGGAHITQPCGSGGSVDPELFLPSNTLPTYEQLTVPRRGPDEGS
#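 Assay system: stable KCNQ1 CHO-K1 line; medium: assay buffer, equal DMSO in all wells; timing: 90 min dye loading and 20 min compound exposure, both at room temperature; technique: kinetic FluxOR thallium fluorescence, 10-s 1-Hz baseline, 110-s post-stimulus read; read-out basis: B score of baseline-normalized fluorescence ratio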
# Kir21 block = Kir2.1 (mouse) channel inhibition. HEK293-Kir2.1, FluxOR thallium flux fluorescence; stronger effect = lower value. B-score at 10 µM. hit rate 0.85% among 310,000. AID 1672. P35561;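 active = fluorescence ratio B-score at or below minus 3 SD of library scores, with starting-brightness B-score within 2 SD, cut at about -4.2 in these data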;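 also: channel flux triggered by added potassium and thallium sulfate stimulus; B-score of peak minus minimum fluorescence over baseline after thallium stimulus; more negative B-score means stronger Kir2.1 block with less thallium influx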
# KCNQ1 block = inhibitors of human KCNQ1 potassium channel. CHO-K1 KCNQ1, FluxOR thallium flux fluorescence; stronger effect = higher value. B-score at 10 µM. hit rate 1.3% among 310,000;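 active = compounds whose thallium flux B-score, printed positive for inhibition, exceeds three library SD while starting fluorescence stays within three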;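 also: channel opened by potassium depolarization with thallium stimulus after 20 min compound exposure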
# KCNK3 inh = human KCNK3 channel inhibition, primary screen; CHO-KCNK3 thallium flux, FluxOR fluorescence; stronger effect = lower value; B-score at 10 µM; hit rate 0.84% among 340,000; AID 602410;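 active = B-score under library mean minus 4 SD, starting fluorescence ratio at most library mean plus 5 SD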;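 also: more negative B-score means stronger inhibition of thallium flux through KCNK3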
# KCNK9 inh = blocks the human KCNK9 two-pore domain potassium channel; HEK293 KCNK9, FluxOR thallium flux fluorescence; stronger effect = lower value; Q9NPC2; hit rate 1.2% among 310,000; B-score at 10 µM;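 active = ratio B-score over 3 SD below the library mean, with starting fluorescence within 5 SD of its mean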;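 also: negative B-score means less thallium flux so channel inhibition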
# hERG protect = hERG (human) protection from proarrhythmic block | hit rate 0.51% among 310,000 | Q12809 | activation (rescue from dofetilide block), less the hit threshold, % at 10 µM | CHO-hERG, FluxOR thallium flux, dofetilide IC70 present | AID 1511;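 active = activation above the mean of controls blocked by dofetilide plus 5 SD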;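 also: thallium influx through hERG after potassium depolarization seen as dye fluorescence rise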
# KCNK3 inh conf = human KCNK3 channel inhibition, confirmation assay | shares compounds with KCNK3 inh | CHO-KCNK3 thallium flux, FluxOR fluorescence; 0% buffer, 100% carvedilol maximal block | ratio percent of control, % at 10 µM | hit rate 99% among 2,400;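 active = ratio percent of control, averaged over triplicates, above buffer control mean plus 5 SD, cut at about 64% in these data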;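 also: ratio is the fluorescence rise from min to max over baseline after thallium stimulus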
# KCNK3 noninduced = activity in cells without induced KCNK3 expression; shares compounds with KCNK3 inh; non-induced KCNK3 parental cells, FluxOR thallium flux; stronger effect = lower value; thallium flux ratio (lower = more inhibition) at 10 µM; hit rate 40% among 2,400; AID 651747;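 active = thallium flux ratio, averaged over three wells, more than 5 SD below the buffer control mean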;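 also: host cells are CHO cells without KCNK3 induction; ratio is peak minus trough fluorescence over baseline then normalized to buffer controls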
# The depositor's hits bear a star; i = inactive; · = no result given.
SMILES,KCNQ1 pot,Kir21 block,KCNQ1 block,KCNK3 inh,KCNK9 inh,hERG protect,KCNK3 inh conf,KCNK3 noninduced
CCCCN=C1NC(=O)C(CC(=O)NCCc2ccc(OC)cc2)S1 (centres undefined),i,-0.64,i,i,i,-12.9,·,·
CC(OC(=O)COc1ccc(C#N)cc1)C(=O)Nc1ccc(Cl)cn1 (centres undefined),i,-1.11,i,i,i,-19.2,·,·
O=C(OCCNc1nc(-c2ccccc2)nc2ccccc12)c1cccnc1,i,-1.48,i,i,i,-16.2,·,·
COc1ccc(CCNC(=O)CSc2nn(-c3ccccc3)c(=S)s2)cc1,i,0.08,i,i,i,-8.2,·,·
COc1ccc(NC(=O)c2cc3ccccc3cc2OC)cc1,i,0.85,i,-10.6*,i,-9.4,111.7*,i
CC1=C(C(=O)Nc2cccc(C(=O)NCc3ccc(F)cc3)c2)SCCO1,i,-0.65,i,-8.98*,i,-9.0,84.3*,i
CCOC(=O)C1CCN(C(=O)CNC(=O)Cn2c(C)cc3ccccc3c2=O)CC1,i,1.14,i,i,i,-4.5,·,·
NNC(=O)c1cc(S(=O)(=O)N2CCOCC2)c[nH]1,·,·,·,i,·,·,·,·
CCOC(=O)c1sc2nc(CC(=O)OC)nc(N(C)CCc3ccccn3)c2c1C,i,0.18,i,-10.2*,i,-10.3,109.0*,i
Cc1ccccc1CN(C)Cc1cc(=O)oc2c(C)c(C)ccc12,i,-2.13,9*,-10.6*,i,-20.8,118.3*,0.135*
CCCCCCCCCCCNC(=O)c1ccoc1C,i,0.01,i,-8.85*,i,-11.9,96.3*,i
CCOc1cccc(C(=O)Nc2cccc(NC(=O)c3ccco3)c2)c1,i,2.07,i,-11.9*,-6.83*,-22.7,76.0*,i
COc1ccccc1OCc1ccc(C(=O)N(C)c2ccccc2)o1,i,0.23,i,i,i,-6.1,·,·
CCCc1ccc(-c2cc(C(=O)Nc3ccc([N+](=O)[O-])cn3)c3ccccc3n2)cc1,i,-2.9,i,i,i,-9.1,·,·
O=C(Nc1cccc(S(=O)(=O)c2cccc(NC(=O)c3ccco3)c2)c1)c1ccco1,i,-1.84,i,-9.4*,i,-13.9,136.3*,0.143*
O=C1C(c2ccccc2)C(c2ccccc2)NC(c2ccccc2)C1c1ccccc1 (centres undefined),i,0.05,i,i,i,1.2,·,·
Cc1c(N2CCCC2)cc2c(c1NC(=O)c1ccccc1Cl)C(C)(C)CC2(C)C,i,0.81,i,-9.34*,i,-8.9,113.7*,0.129*
CS(=O)(=O)Cc1ccc(C(=O)N2CCN(C(=O)c3cccs3)CC2)cc1,·,·,·,i,·,·,·,·
Cc1oc(-c2ccccc2)cc1C(=O)Nc1cccc2ccccc12,i,0.36,i,-10.8*,i,-9.4,119.3*,0.16*
CCCc1cc(NCCCn2ccnc2)n2nc(C)c(-c3ccccc3)c2n1,i,-5.79,i,-8.85*,i,-22.4,108.7*,0.149*
COc1ccc(OC)c(C2(O)CSC(=Nc3cccnc3)N2Cc2ccco2)c1 (centres undefined),i,-0.34,i,-10.9*,i,-15.9,0.0,i
COc1ccc(OCCSc2nc(C)nc3ccccc23)cc1,i,0.71,i,-11.9*,i,-27.9,123.0*,i
CS(=O)(=O)c1ccccc1-c1nnc(NC(=O)c2cccc(N3C(=O)CCC3=O)c2)o1,i,-2.11,i,i,i,-2.6,·,·
Cc1cc(OCCN2CC(C)OC(C)C2)ccc1[N+](=O)[O-] (centres undefined),i,-0.34,i,i,i,-15.2,·,·
O=C(CCNC(=O)c1ccco1)NC(Cc1c[nH]c2ccccc12)C(=O)O (centres undefined),·,·,·,i,·,·,·,·
SMILES,KCNQ1 pot,Kir21 block,KCNQ1 block,KCNK3 inh,KCNK9 inh,hERG protect,KCNK3 inh conf,KCNK3 noninduced
COc1ccc(NC(=S)N(CCc2c(C)[nH]c3ccc(C)cc23)Cc2cccnc2)cc1,i,-0.13,i,-12.1*,-6.87*,-5.3,96.3*,0.153*
Cc1cc(C)c2nc(N3CCCC(C(=O)NCCCN4CCOCC4)C3)sc2c1 (centres undefined),i,0.49,i,i,i,-10.2,·,·
COc1ccc(NC(=S)N(CCN2CCCCC2)Cc2ccco2)cc1,i,-0.72,i,i,i,-20.5,·,·
CC(=O)Nc1cc2c(cc1Br)OCCO2,i,-0.33,i,i,i,-4.5,·,·
Cc1cccc(Nc2cc(C)c3c(O)cccc3n2)c1C,i,-0.91,i,-9.65*,i,-28.4,110.7*,i
CN(C)CCn1c(SCc2ccccc2C#N)nc2c(sc3ccccc32)c1=O,i,0,i,-10.1*,i,-19.4,106.7*,0.157*
CCOc1ccccc1NC(=O)CSCC(=O)Nc1ccccc1,i,-3.74,i,i,i,-7.8,·,·
CC(C)(C)C(=O)Nc1cccc(-c2nc3ccccc3[nH]2)c1,i,1.64,i,-10.6*,i,-16.4,93.3*,i
COC(=O)C1=C(C)NC(C)=C(C(=O)OC)C1C(=O)OCc1nnc(-c2ccccc2Cl)o1,·,·,·,i,·,·,·,·
O=C(CSc1ccc(S(=O)(=O)N2CCOCC2)cn1)Nc1ccc(F)c(F)c1,·,·,·,i,·,·,·,·
O=C(Nc1cccc(NC(=O)c2cccs2)c1)c1ccc2c(c1)OCCO2,i,-1.78,i,i,i,-10.5,·,·
Cc1cc(NCc2ccccc2)nc(-c2ccccc2O)n1,i,0.77,i,-10.5*,i,-7.5,132.7*,0.133*
CN(Cc1ccccc1)C(=O)c1cccc(NC(=O)Cc2cccc(NC(=O)C3CCN(C(=O)C4CCC4)CC3)c2)c1,·,·,·,i,·,·,·,·
O=C(CNC(=O)c1cccc(F)c1)OCCOc1cccc(Cl)c1,i,1.1,i,-8.73*,i,-17.2,103.7*,i
COc1ccc(OC)c(NC(=O)Cc2coc3cc(C)cc(C)c23)c1,i,0.92,i,i,i,-10.1,·,·
O=S(=O)(CS(=O)(=O)c1ccccc1)c1ccccc1,·,·,·,i,·,·,·,·
CCCN1C(=O)/C(=C/c2cc(C)n(C)c2C)SC1=Nc1ccc(OC)cc1,i,-0.76,i,-10.8*,i,-7.8,101.3*,0.155*
